An excerpt weighted towards active compounds, which were near 1.2% of everything screened.
ARNT-TACC3 inh = disruptors of ARNT/TACC3 protein interaction, primary screen, biochemical, AlphaScreen, single concentration; AlphaScreen His-ARNT PAS-B/GST-TACC3 binding, luminescence; TACC3 fragment carries E629A point mutation; inhibition, % at 9.99 µM; 390,000 compounds, 0.66% hits;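 active means mean inhibition of replicates at least 50% and at least half of replicates each reaching 50%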;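 further: 0% = complete ARNT plus TACC3 wells and 100% = ARNT alone without TACC3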
CAL PDZ FP-1 = untagged CAL PDZ binding inhibitors, primary screen, biochemical, fluorescence polarization, HTS; Golgi-associated PDZ and coiled-coil motif-containing protein (Homo sapiens), Q9HD26; purified CAL PDZ, TMR-peptide fluorescence polarization, 1 h; inhibition, % at 24.9 µM; 300,000 compounds, 0.92% hits; AID 602252, 2012;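 active means mean inhibition of at least 30% with at least half of replicates also reaching 30%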;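 further: 0% = DMSO neutral control and 100% = excess unlabeled competitor peptide PRC23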
CAL PDZ FP-2 = CAL PDZ peptide-binding inhibitors, primary screen, biochemical, fluorescence polarization, Cer-tagged CAL PDZ, HTS; Golgi-associated PDZ and coiled-coil motif-containing protein (Homo sapiens), Q9HD26; purified CAL PDZ, TMR-peptide fluorescence polarization, 1 h; inhibition, % at 20 µM; 330,000 compounds, 0.02% hits; AID 504414, 2011;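 active means highest replicate inhibition of at least 40%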;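 further: plate controls were DMSO neutral control wells for no effect and unlabeled competitor peptide control wells for full effect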
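Assay system – tagged CAL PDZ protein CerCALP, purified · Timing – 1 h at RT · Compound – single point, 20 µM · Measured by – fluorescence polarization from S- and P-plane intensities, G-factor corrected · Evaluation – inhibition from polarization loss · Probe or stimulus – TMR reporter peptide T*-PRC34 · Buffer or medium – pH 7.4 phosphate-saline buffer, reducing agent, detergent, IgG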
The depositor's hits bear a star; nt = no result given.

SMILES	ARNT-TACC3 inh	CAL PDZ FP-1	CAL PDZ FP-2
Cc1c(OC(C)C(=O)NCCN2CCOCC2)ccc2c3c(c(=O)oc12)CCCC3 (stereo not given)	-3	67*	-1
C[C@@H]1CN([C@@H](C)CO)C(=O)Cc2cc(NC(=O)Cc3ccccc3)ccc2O[C@@H]1CN(C)Cc1ccc(C(=O)Nc2ccccc2N)cc1	-3	nt	nt
C[C@@H]1CCCCO[C@H](CN(C)C(=O)Nc2ccc3c(c2)OCO3)[C@H](C)CN([C@@H](C)CO)C(=O)c2cc(NC(=O)CCCN(C)C)ccc2O1	45*	nt	nt
CN1C(=O)CS(=O)(=O)C1c1ccccc1 (stereo not given)	-7	nt	nt
O=C(NN1C(=O)/C(=C/c2cccc(O)c2)SC1=S)c1ccccc1O	25	6	-2
CC(Cc1cccnc1)NC(=O)c1ccccc1OC1CCN(S(C)(=O)=O)CC1 (stereo not given)	-11	31*	-2
Cc1ccc(C(=O)Nc2ccsc2C(=O)O)cc1	4	-2	0
O=C(O)CNC(=O)CC1S/C(=N/N=C2/NC(=O)CS2)NC1=O (stereo not given)	58*	1	-2
COc1ccc(O)c(/C=N/NC(=S)Nc2cccc(S(=O)(=O)N(C)C)c2)c1	65*	-4	1
Clc1ccccc1-c1nc(/C=N/N2CCOCC2)c2ccccn12	11	-6	-3
C[C@@H]1CN([C@@H](C)CO)C(=O)c2cc(C3=CCCCC3)cnc2O[C@H]1CN(C)Cc1cccnc1	20	nt	nt
Cc1ccccc1C(=O)NC(CC(C)C)C(=O)N1CCN(c2ccccc2)CC1 (stereo not given)	4	35*	-1
O=C(CN1CCOCC1)NCC[C@H]1CC[C@H](NC(=O)c2ccc3c(c2)OCO3)[C@H](CO)O1	-16	nt	nt
COc1ccc(NC(=O)N(C)C[C@@H]2Oc3c(NS(=O)(=O)c4ccc(Cl)cc4)cccc3C(=O)N([C@H](C)CO)C[C@@H]2C)cc1	16	nt	nt
C#CCOCCOCCOCCNc1nc(N2CCN(C(=O)[C@H](Cc3ccc(O)cc3)n3cc([C@@H](N)C(C)CC)nn3)CC2)nc(N2CCN(C(=O)[C@H](CCCCN)n3cc([C@@H](N)CO)nn3)CC2)n1 (stereo not given in full)	46*	-3	-1
CC(=O)NC(c1cc(Cl)c2ccccc2c1O)C(C)C (stereo not given)	-6	1	-2
Cc1ccc(CNc2ccc(O)cc2)cc1	24*	-2	2
C[C@H](CO)N1C[C@H](C)[C@@H](CN(C)Cc2ccc(C(=O)O)cc2)Oc2ccc(NC(=O)Nc3ccc4c(c3)OCO4)cc2C1=O	-2	nt	nt
Cc1ccc(C(=O)NCC(=O)NCc2cc(=O)n(C)c(=O)n2C)cc1C	-6	44*	0
CC(c1ccccn1)C(C)(O)C(C)c1ccccn1 (stereo not given)	-3	7	-1
C[C@H](CO)N1C[C@H](C)[C@H](CN(C)C(=O)Nc2ccc3c(c2)OCO3)Oc2ccc(NC(=O)CCN3CCOCC3)cc2CC1=O	19	nt	nt
CCCNC(=O)C[C@H]1CC[C@H]2[C@@H](COC[C@@H](O)CN2C(=O)Nc2ccc3c(c2)OCO3)O1	1	nt	nt
C[C@@H]1CN([C@H](C)CO)C(=O)c2ccccc2-c2ccccc2CO[C@@H]1CN(C)S(=O)(=O)c1cccc(C#N)c1	12	nt	nt
Cc1nc2ccc(C(=O)N/N=C/c3ccccc3O)cc2[nH]1	93*	-4	-3
O=C(CN1CCOCC1)NCC[C@H]1CC[C@@H](NC(=O)Cc2ccccn2)[C@H](CO)O1	3	nt	nt
SMILES	ARNT-TACC3 inh	CAL PDZ FP-1	CAL PDZ FP-2
C/C(=N\NC(=O)CSc1nnc(C)s1)c1ccc(Cl)cc1	2	1	0
C[C@@H]1CN([C@@H](C)CO)C(=O)c2cccc(NC(=O)NC3CCCCC3)c2O[C@@H]1CN(C)C(=O)Nc1ccc(C(F)(F)F)cc1	0	nt	nt
Cc1ccc(C(=O)Nc2c(N)nc(SCC(=O)NCC3CCCO3)[nH]c2=O)cc1 (stereo not given)	-4	-2	-1
Cc1ccc(C(c2cc(Cl)c3cccnc3c2O)N2CCN(C)CC2)cc1 (stereo not given)	nt	7	-1
COc1cc(CNCc2ccccn2)ccc1OCC(=O)NC(C)(C)C	82*	-3	-1
COc1ccc(-c2nc(-c3ccccn3)ncc2S(C)(=O)=O)cc1	14	-15	-3
C[C@H]1CN([C@@H](C)CO)C(=O)Cc2cc(NC(=O)CCC(F)(F)F)ccc2O[C@@H]1CN(C)C(=O)Nc1ccc(F)cc1	1	nt	nt
O=C(NCCOc1ccccc1)c1ccc2c(c1)OCO2	-2	-5	-2
Cc1nc(C)c(C(=O)N2CCCC(CCC(=O)NCc3ccc(F)c(F)c3)C2)s1 (stereo not given)	2	nt	-2
Cc1cccc(NC(=O)CSc2ccc(-c3cccnc3)nn2)c1	4	9	-3
CCCNC(=O)N1C[C@H](O)COC[C@H]2O[C@H](CC(=O)N3CCOCC3)CC[C@@H]21	2	nt	nt
COc1ccc(-c2coc3c(C)c4oc(=O)c(CCC(=O)O)c(C)c4cc23)cc1	44	-20	-6
Cc1ccc(NC(=O)Nc2cccc(C)n2)cc1	-1	-11	-2
O=C(C1CCCO1)N1CCN(C(=S)Nc2cccc(F)c2)CC1 (stereo not given)	-20	1	0
O=C(Nc1ccc2c(c1)OCO2)c1cc(-c2cccnc2)nc2ccccc12	2	40*	0
CN(C)Cc1cn(CC[C@@H]2CC[C@@H](N)[C@H](CO)O2)nn1	9	nt	nt
C[C@H](CO)N1C[C@H](C)[C@H](CN(C)Cc2ccc3c(c2)OCO3)OCCCC[C@H](C)Oc2ccc(NC(=O)Nc3ccc(C(F)(F)F)cc3)cc2C1=O	46*	nt	nt
C[C@H]1CN([C@@H](C)CO)C(=O)c2cc(/C=C/c3ccccc3)cnc2O[C@@H]1CN(C)S(=O)(=O)c1cn(C)cn1	-2	nt	nt
O=C(COC(=O)c1ccc([N+](=O)[O-])s1)Nc1ncc(C(F)(F)F)cc1Cl	1	71*	1
C=C1c2cccc(O)c2C(O)=C2C(=O)[C@]3(O)C(O)=C(C(N)=O)C(=O)[C@@H](N(C)C)[C@@H]3[C@@H](O)[C@H]12	61*	11	1
COc1ccccc1OCC(=O)N/N=C/c1cccc2cccnc12	78*	nt	-2
CCCNC(=O)N1C[C@@H](C)[C@H](OC)CN(C)C(=O)c2cc(NC(=O)CC)ccc2OC[C@@H]1C	-9	nt	nt
COc1cnc(-c2ccccn2)nc1Oc1ccc(Cl)c2ccccc12	17*	-4	-2
COc1cccc(/C=N/NC(=O)COc2cccc3cccnc23)c1O	3	nt	-2
COc1cccc(-c2nnc(NC(=O)c3cccc(F)c3)o2)c1	16	nt	-1
SMILES	ARNT-TACC3 inh	CAL PDZ FP-1	CAL PDZ FP-2
O=C(CCc1ccccc1)NC(c1cccs1)c1cc(Cl)c2cccnc2c1O (stereo not given)	-5	-1	-2
Cc1ccc(S(=O)(=O)Oc2ccc3c(c2)O/C(=C\c2cccnc2)C3=O)cc1	-8	0	0
C[C@H](CO)N1C[C@H](C)[C@@H](CN(C)C(=O)NC2CCCCC2)Oc2ccc(NC(=O)Nc3cccc4ccccc34)cc2C1=O	7	nt	nt
COc1ccccc1CCNS(=O)(=O)c1cn(C)c(=O)n(C)c1=O	-34	0	-1
Fc1ccc(-n2c(-c3ccc4ccccc4n3)n[nH]c2=S)cc1Cl	-2	71*	nt
CC(=O)C1=C(C)OC(N)=C(C#N)C1c1cc2cccc(C)c2nc1Cl (stereo not given)	-3	-4	0
